Source: ChEMBL document CHEMBL2331550, “Design, synthesis and structure-activity relationship of novel tricyclic benzimidazolone derivatives as potent 18 kDa translocator protein (TSPO) ligands” (Bioorg Med Chem, 2013)
Values after ≈ are worked out from the molar mass of the structure shown.

Key:
[1] = Metabolic stability in rat liver S9 fraction assessed as compound remaining at 1 uM after 30 mins; assay type: ADME, subcellular; settings: read-out: Stability
Rattus norvegicus = organism: Rattus norvegicus; assay: Displacement of [3H]flumazenil from CBR in Sprague-Dawley rat cerebral cortex membrane at 10 uM after 1 hr by liquid scintillation counting analysis; assay type: tissue-based
In short: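 Male SD rat cerebral cortex was homogenised in potassium phosphate buffer (200 mM KCl, 20 mM KOH, 20 mM KH2PO4, pH 7.4) and washed at 32,500×g. Membranes were incubated with 1.0 nM [3H]-flumazenil (final) and 10 µM test compound for 1 h at 25 °C, then GF/B-filtered and counted by scintillation. Nonspecific binding was taken with […]. Percent inhibition of specific binding was measured in duplicate.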

Translocator protein = Translocator protein (Rattus norvegicus, UniProt P16257); assay: Displacement of [3H]PK11195 from TSPO in Sprague-Dawley rat kidney mitochondria after 1 hr by liquid scintillation counting analysis
[2] = target: Translocator protein (Rattus norvegicus) (UniProt P16257); assay: Displacement of [3H]PK11195 from TSPO in Sprague-Dawley rat kidney mitochondria at 100 nM after 1 hr by liquid scintillation counting analysis
[3] = Metabolic stability in rat liver S9 fraction assessed as compound remaining at 10 uM after 30 mins; assay type: ADME, subcellular; settings: read-out: Stability
[4] = Aqueous solubility of the compound at pH 2.5; assay type: physicochemical
[5] = Aqueous solubility of the compound at pH 7.4; assay type: physicochemical

Translocator protein, sequence (P16257 whole entry, looked up): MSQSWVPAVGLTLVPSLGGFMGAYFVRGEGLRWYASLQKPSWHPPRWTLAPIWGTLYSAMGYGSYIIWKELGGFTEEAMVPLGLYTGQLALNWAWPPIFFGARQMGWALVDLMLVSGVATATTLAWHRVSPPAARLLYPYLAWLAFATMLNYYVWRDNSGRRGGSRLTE
Translocator protein (Rattus norvegicus), sequence (P16257 whole entry, looked up): as above

Row | Structure (SMILES) | remaining at 0.5 h, 1 µM [1] | inhibition (Rattus norvegicus) | Ki (Translocator protein) | also measured
1 | CN(C(=O)Cn1c(=O)n2c3c(cc(-c4ccccn4)cc31)CCC2)c1ccccc1 | 0% | – | – | –
2 | CN(C(=O)Cn1c(=O)n2c3c(cc(-c4ccccc4)cc31)CCC2)c1cccnc1 | 0% | 36% | 2.1 nM | –
3 | O=C(Cn1c(=O)n2c3c(cc(-c4ccccc4)cc31)CCC2)Nc1ccccc1 | 62% | 27% | 33 nM | –
4 | CN(C(=O)Cn1c(=O)n2c3c(cc(-c4ccccc4)cc31)OCC2)c1ccccc1 | 1% | 68% | 0.21 nM | –
5 | COc1cccc(N(C)C(=O)Cn2c(=O)n3c4c(cc(-c5ccccc5)cc42)CCC3)c1 | 0% | 6% | 0.28 nM | –
6 | COc1cccc(-c2cc3c4c(c2)n(CC(=O)N(C)c2ccccc2)c(=O)n4CCC3)c1 | 1% | – | – | –
7 | CN(C(=O)Cn1c(=O)n2c3c(cc(-c4ccncc4)cc31)CCC2)c1ccccc1 | 3% | – | – | –
8 | CN(C(=O)Cn1c(=O)[nH]c2ccc(-c3ccccc3)cc21)c1ccccc1 | – | – | – | inhibition [2]: 86%
9 | CN(C(=O)Cn1c(=O)n2c3c(cc(-c4ccc(C(F)(F)F)cc4)cc31)CCC2)c1ccccc1 | 0% | – | – | –
10 | COc1ccc(N(C)C(=O)Cn2c(=O)n3c4c(cc(-c5ccccc5)cc42)CCC3)cc1 | – | 3% | 0.73 nM | remaining at 0.5 h, 10 µM [3]: 0%
11 | CN(C(=O)Cn1c(=O)n(C)c2ccc(-c3ccccc3)cc21)c1ccccc1 | – | – | – | inhibition [2]: 100%
12 | CN(C(=O)Cn1c(=O)n2c3c(cc(Br)cc31)CCC2)c1ccccc1 | – | – | – | remaining at 0.5 h, 10 µM [3]: 0%
13 | CN(C(=O)Cn1c(=O)n2c3c(cc(-c4ccccc4)cc31)CCCC2)c1ccccc1 | 1% | 30% | 0.32 nM | –
14 | CN(C(=O)Cn1c(=O)n2c3c(cc(-c4cccnc4)cc31)CCC2)c1ccccc1 | – | – | – | remaining at 0.5 h, 10 µM [3]: 0%
15 | COc1ccc(-c2cc3c4c(c2)n(CC(=O)N(C)c2ccccc2)c(=O)n4CCC3)cc1 | – | – | – | remaining at 0.5 h, 10 µM [3]: 2%
16 | CN(C(=O)Cn1c(=O)n2c3c(cc(-c4cccc(C(F)(F)F)c4)cc31)CCC2)c1ccccc1 | 0% | – | – | –
17 | CN(C(=O)Cn1c(=O)n2c3c(cc(-c4ccccc4)cc31)CCC2)c1ccncc1 | 0% | 24% | 15 nM | –
18 | CCCN(CCC)C(=O)Cn1c(=O)n2c3c(cc(-c4ccccc4)cc31)CCC2 | 1% | 11% | 1.7 nM | –
19 | CN(C(=O)Cn1c(=O)n2c3c(cc(-c4ccccc4)cc31)CCC2)c1ccccn1 | 0% | 34% | 2.5 nM | –
20 | CN(C(=O)Cn1c(=O)n2c3c(cccc31)CCC2)c1ccccc1 | – | – | – | remaining at 0.5 h, 10 µM [3]: 0%
21 | CN(Cc1ccccc1)C(=O)Cn1c(=O)n2c3c(cc(-c4ccccc4)cc31)CCC2 | 1% | 72% | 0.23 nM | –
22 | CN(C(=O)Cn1c(=O)n2c3c(cc(Nc4cccnc4)cc31)CCC2)c1ccccc1 | 41% | – | – | solubility [4]: > 1000 µg/mL; solubility [5]: 4 µg/mL (≈ 9.67 µM)
23 | CN(C(=O)Cn1c(=O)n2c3c(cc(-c4ccccc4)cc31)CCC2)c1ccccc1 | 12% | 14% | 0.94 nM | –
24 | CN(C(=O)Cn1c(=O)n2c3c(cc(-c4ccccc4)cc31)CCC2)c1cccc(Cl)c1 | 0% | 3% | 0.44 nM | –
25 | CN(C(=O)Cn1c(=O)n2c3c(cc(-c4ccccc4)cc31)CCC2)c1ccc(Cl)cc1 | 0% | 4% | 0.13 nM | –
